Rows were chosen to be rich in hits. Some 1.9% of all compounds tested hit in one or more screens of this group.
Hck-Nef inh – inhibitors of Nef-activated human Hck kinase, primary screen, biochemical, Z-Lyte FRET, 384-well, Hck-YEEI. Tyrosine-protein kinase HCK (Homo sapiens), P08631. AID 463187, 2010. Recombinant Hck-YEEI plus Nef, Z-Lyte FRET kinase assay. 220,000 compounds, 0.68% hits. inhibition, % at 20 µM;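 active = Hck-Nef kinase inhibition above about 50%, limit read from the data; inactive = inhibition below that limit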;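 note: 0% = DMSO with Hck plus Nef and 100% = Hck alone without Nef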
Target sequence (P08631 whole entry, looked up): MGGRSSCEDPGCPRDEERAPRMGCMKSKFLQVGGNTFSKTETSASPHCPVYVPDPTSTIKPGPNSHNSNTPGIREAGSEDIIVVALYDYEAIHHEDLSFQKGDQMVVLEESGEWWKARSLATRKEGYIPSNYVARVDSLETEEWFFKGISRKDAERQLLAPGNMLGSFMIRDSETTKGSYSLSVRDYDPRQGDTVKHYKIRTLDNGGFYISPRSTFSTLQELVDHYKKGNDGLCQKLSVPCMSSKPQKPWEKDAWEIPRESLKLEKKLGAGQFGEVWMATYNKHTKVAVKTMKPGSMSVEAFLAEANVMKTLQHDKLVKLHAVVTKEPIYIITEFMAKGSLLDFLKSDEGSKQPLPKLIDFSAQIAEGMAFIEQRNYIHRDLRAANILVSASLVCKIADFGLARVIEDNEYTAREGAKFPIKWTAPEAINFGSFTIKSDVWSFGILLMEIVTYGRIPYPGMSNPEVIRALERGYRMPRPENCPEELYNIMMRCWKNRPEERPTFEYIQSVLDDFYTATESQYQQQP
Runt-SMMHC FRET – inhibitors of RUNX1 Runt–CBFb-SMMHC binding, primary screen, biochemical, FRET, Cerulean-Runt, Venus-CBFb-SMMHC, uHTS. Runt-related transcription factor 1 (Homo sapiens) + Core-binding factor subunit beta …. Cerulean-Runt/Venus-CBFb-SMMHC FRET ratio 530/480, 1 h. inhibition, % at 20 µM. 220,000 compounds, 0.74% hits. AID 1434, 2008;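 active = mean inhibition across duplicate retests at 20 µM reaching about 50%, limit read from the data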;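 note: 0% = DMSO wells and 100% = wells with excess untagged CBFb-SMMHC; inhibitors lower the FRET ratio by blocking Runt binding to CBFb-SMMHC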
RanGTP-Imp inh – inhibitors of RanGTP-importin-beta interaction, primary screen, biochemical, FRET, CFP-Ran, YFP-importin-beta, homogeneous | 300,000 compounds, 1.1% hits | inhibition, % (test concentration not listed) | Ran GTPase (GTP-bound) - importin-beta complex | AID 2216, 2009 | cell-free CFP-Ran/YFP-importin-beta FRET ratio;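 active = more than half of the replicate wells show a fall in the fluorescence ratio signal beyond about 16%, limit read from the data, passing the limit was not always enough; inconclusive = exactly half of the replicate wells pass the set limit; inactive = fewer than half of replicates pass the limit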;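 note: 0% = DMSO wells and 100% = Ran loaded with GDP instead of GTP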
Runt-CBFb FRET – inhibitors of RUNX1 Runt–CBFb binding, primary screen, biochemical, FRET, Cerulean-Runt, Venus-CBFb, uHTS; Runt-related transcription factor 1 (Homo sapiens) + Core-binding factor subunit beta …; Cerulean-Runt/Venus-CBFb FRET ratio 530/480, 1 h; inhibition, % at 20 µM; 220,000 compounds, 0.46% hits;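 active = inhibition over about 50% at 20 µM in the single-dose screen, limit read from the data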;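 note: 0% = DMSO wells and 100% = excess unlabeled CBFb competitor control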
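Assay system: Cerulean-Runt domain fusion protein, energy donor; Signal: fluorescence energy transfer, 422 nm excitation, 530/480 nm emission; Timing: 1 h compound exposure, room temperature; Control set: unlabeled CBFb; Medium: Tris buffer pH 7.5 with salts and BSA; Compound: single test concentration of 20 µM, 1% DMSO final; Probe or stimulus: Venus-CBFb 100 nM.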
YIC FRET counter – YIC intramolecular FRET probe signal interference, dose response, counter-screen for RanGTP-importin-beta inhibitor project, biochemical, fluorescence FRET | shares compounds with RanGTP-Imp inh | 1,000 compounds, 40% hits | Purified YIC probe, intramolecular FRET ratio YFP/CFP | IC50, µM;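 active = fitted half-maximal inhibitory concentration no more than tenfold above the top dose tested; inconclusive = flat fit with 30 to 70% activity, or poor fit; inactive = half-maximal concentration beyond tenfold above the top dose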
Numbers without * were called inactive; ? = inconclusive; / = no result given.

SMILES	Hck-Nef inh	Runt-SMMHC FRET	RanGTP-Imp inh	Runt-CBFb FRET	YIC FRET counter
Cc1cccc(-n2c(C)cc(/C=C3/C(=N)N4C(c5ccccc5)=CSC4=NC3=O)c2C)c1	3.0	-3.6	4.4	-169.9	/
COc1ccc(C(O)Cc2nccn2C)cc1 (stereo unspecified)	/	/	6.7	/	/
CCOc1ccc(C2C(C(=O)OC)=CN(CCOC)C=C2C(=O)OC)cc1	58.1*	106.9*	20.6*	101.6*	15.1*
COc1cc(C2NC(=O)CCC2[N+](=O)[O-])cc(Br)c1OC (stereo unspecified)	/	/	-3.4	/	/
CCCCCC(=O)Nc1ccc(C(=O)CN2C(=O)NC3(CCCCCC3)C2=O)cc1	/	/	2.7	/	/
CCN(CC)C(=S)SC1CCCCN(C(=O)c2ccc(F)cc2)C1=O (stereo unspecified)	-9.8	3.2	0.4	-0.7	/
O=C(c1cccc(-c2ccccc2)c1)N1CC[C@@H](N2CCC(O)CC2)[C@H](O)C1	/	/	24.6*	/	>50
O=C(N/N=C/c1ccc(-c2ccccc2Cl)o1)c1ccccc1	-34.3	0.1	20.5*	0.2	>50
CC(C)(C)OC(=O)N1CCC(Cc2cc(-c3ccc(Cl)cc3)no2)(C(=O)O)CC1	/	/	5.1	/	/
CCC(c1nnnn1C1CCCC1)N1CCC(C(N)=O)CC1 (stereo unspecified)	15.3	-0.5	16.2*	1.1	>50
Cc1cc(Nc2ccccc2)nn1C(=O)c1ccccc1	2.8	-5.6	17.8*	-1.5	>50
CC(C)c1ccc(-c2cc(C(=O)N3CCOCC3)c3cc(Br)ccc3n2)cc1	/	/	0.8	/	/
COc1ccc2cc(-c3ccccc3)c(=O)oc2c1	/	/	3.1	/	/
COc1ccc(S(=O)(=O)n2cccc2)c(OC)c1	/	/	-1.4	/	/
COc1cccc(N2CCN(C(=O)c3cc4c(=O)n(Cc5ccccc5)ccc4nc3C)CC2)c1	/	/	16.2*	/	>50
CSc1ccc(/C=C(/Sc2nnc(-c3ccccc3)o2)C(=O)O)cc1	22.5	-5.8	25.0*	-1.1	41*
CCOc1ccccc1NC(=O)Nc1ccc(CC#N)cc1	10.4	4.0	-3.1	-1.6	/
COCCNC(=O)CSc1ccccc1C(=O)NC1CCCc2ccccc21 (stereo unspecified)	/	/	5.1	/	/
Clc1c(-c2ccccc2)nc2ccccn12	/	/	-0.6	/	/
Cc1cccc2cc(C#N)c(NCCNC(=O)COc3ccccc3)nc12	22.9	0.4	19.9*	10.7	27*
c1ccc2sc(NC3=NCN(CCN4CCOCC4)CN3)nc2c1	22.6	0.8	28.3*	-1.9	>50
CC(NC(=O)CCc1nnc(-c2ccc(-c3ccccc3)cc2)o1)c1nc2ccccc2[nH]1 (stereo unspecified)	16.4	0.6	-0.5	-3.0	/
Cc1cc(N)n(-c2ccccn2)n1	3.0	1.1	0.0	-0.1	/
Cc1cccc(C)c1N1CCN(S(=O)(=O)c2ccc(F)cc2)CC1	3.4	-0.7	18.9*	-0.2	>50
CCCc1cc(-c2[nH]ncc2-c2ccc(C(=O)OCC)o2)c(O)cc1O	32.4	-1.9	5.1	2.6	/
SMILES	Hck-Nef inh	Runt-SMMHC FRET	RanGTP-Imp inh	Runt-CBFb FRET	YIC FRET counter
CC1CCCCN1Cc1c(O)ccc2c(=O)c(-c3nc4ccccc4s3)coc12 (stereo unspecified)	43.4	25.1	38.0*	10.4	<0.38*
Fc1ccccc1N1CC(c2ccccc2)C(c2cccs2)=N1 (stereo unspecified)	39.0	61.6*	19.5*	27.5	13.9*
O=C(C(=O)N1CCN(c2cccc(Cl)c2)CC1)c1cn(CC(=O)N2CCOCC2)c2ccccc12	/	/	-2.8	/	/
COc1cccc(CN2CCCC(C(=O)N3CCCCC3)C2)c1 (stereo unspecified)	/	/	-1.9	/	/
O=C(CC1NCCNC1=O)Nc1ccc([N+](=O)[O-])cc1 (stereo unspecified)	-46.5	2.5	-0.7	-2.1	/
Cc1c(CC(=O)NCC(=O)N[C@H](Cc2ccccc2)C(=O)O)c(=O)oc2cc(O)ccc12	/	/	16.0*	/	45.6*
CCc1nc(SCC(=O)O)c(C#N)cc1C	0.7	-6.0	2.3	-0.9	/
Oc1c(C=Nc2ccccc2)sc(=S)n1Cc1ccccc1	15.7	45.7	39.0*	11.5	43.7*
O=c1cn[nH]c2ccccc12	6.7	-9.5	20.7*	2.0	>50
COc1ccc2c(c1OC)C(=O)N1C2SC(C)(C)[C@H]1C(=O)NC1CC1 (stereo partly specified)	/	/	-2.5	/	/
CCOC(=O)c1cnc2ccc(C(=O)OC)cc2c1Nc1ccc(C(=O)O)cc1	20.0	2.4	0.6	0.4	/
CCCCn1c(NC(=O)c2ccccc2)c(C#N)c2nc3ccccc3nc21	21.0	25.6	/	5.9	/
COc1ccc(C2NCCc3c2[nH]c2ccccc32)cc1COc1ccc(F)cc1 (stereo unspecified)	0.1	-5.0	22.2*	-2.5	>50
O=C(/C=C/c1ccccc1[N+](=O)[O-])N1CCN(c2ccc(F)cc2)CC1	16.2	2.3	23.5*	0.3	>50
O=C(C1=C(O)C(=O)N(CCCN2CCOCC2)C1c1ccccn1)c1cc2ccccc2o1 (stereo unspecified)	3.1	20.2	2.0	1.6	/
COc1cccc(NC(=O)CSc2ncc(S(=O)(=O)c3ccccc3)c(=O)[nH]2)c1	12.5	-0.4	30.4*	-0.7	>50
CC(C)(C)c1ccc(Cn2c(=O)cnc3ccccc32)cc1	/	/	-2.8	/	/
OCC[C@@H]1C[C@@H](O)[C@H](O)[C@@]2(Cc3ccccc3CCO2)O1	/	/	3.4	/	/
Cc1ccc(Cl)cc1N1C(=O)CC(Sc2ncccn2)C1=O (stereo unspecified)	/	/	16.1*	/	>50
Cc1c(C=O)c2ccccn2c1C(=O)c1ccccc1Cl	/	/	1.7	/	/
Cc1nn(C(C)(C)C)c(NC(=O)c2ccccc2)c1C#N	/	/	-5.5	/	/
Cc1ccn2cc(CCNC(=O)COc3ccccc3)nc2c1	8.7	0.3	-5.4	-0.5	/
O=C(c1cc2ccccc2oc1=O)N1CCN(CCc2ccccc2)CC1	-3.2	77.0*	33.2*	50.0	7.34*
Cc1ccn2c(=O)nc(SCC(=O)NC3CCCCC3)nc2c1	/	/	3.3	/	/
c1ccc(-c2nnc(SCC3CCCCO3)nc2-c2ccccc2)cc1 (stereo unspecified)	13.4	2.8	-4.7	9.8	/
Cc1ccc(C2=CC(c3ccccc3)n3ncnc3N2)c(C)c1 (stereo unspecified)	/	/	18.6*	/	>50
Cc1cc(C)c(C#N)c(Nc2ccccc2C)n1	/	/	19.2*	/	>50

Assay outcomes: PubChem BioAssay, several laboratories
